Laboratory results from ChEMBL document CHEMBL1135657, “Novel dual inhibitors of AChE and MAO derived from hydroxy aminoindan and phenethylamine as potential treatment for Alzheimer's disease” (J Med Chem, 2002).

Key:
[1] = target: T1, Amine oxidase [flavin-containing] B (Rattus norvegicus, UniProt P19643); assay: biochemical; format: tissue-based, Brain
T1 sequence (P19643 whole entry): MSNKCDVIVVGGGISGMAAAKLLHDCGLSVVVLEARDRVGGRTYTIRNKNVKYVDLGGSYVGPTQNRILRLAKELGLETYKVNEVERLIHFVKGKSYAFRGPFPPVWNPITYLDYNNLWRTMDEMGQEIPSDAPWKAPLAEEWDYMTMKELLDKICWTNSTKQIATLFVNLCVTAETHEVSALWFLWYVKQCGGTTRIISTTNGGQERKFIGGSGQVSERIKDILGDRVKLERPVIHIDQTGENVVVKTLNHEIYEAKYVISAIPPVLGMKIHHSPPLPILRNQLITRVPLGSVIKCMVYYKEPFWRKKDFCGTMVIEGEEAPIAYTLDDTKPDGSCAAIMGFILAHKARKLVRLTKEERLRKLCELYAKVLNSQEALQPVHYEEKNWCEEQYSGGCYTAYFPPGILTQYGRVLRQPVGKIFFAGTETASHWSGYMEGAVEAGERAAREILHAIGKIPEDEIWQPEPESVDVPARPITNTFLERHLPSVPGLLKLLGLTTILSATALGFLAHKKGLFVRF

[2] = target: T2, Amine oxidase [flavin-containing] A (Rattus norvegicus, UniProt P21396); assay: In vitro inhibitory concentration against Monoamine oxidase A of rat brain homogenates; value ranges from 0.5-3.7; format: tissue-based
T2 sequence (P21396 whole entry): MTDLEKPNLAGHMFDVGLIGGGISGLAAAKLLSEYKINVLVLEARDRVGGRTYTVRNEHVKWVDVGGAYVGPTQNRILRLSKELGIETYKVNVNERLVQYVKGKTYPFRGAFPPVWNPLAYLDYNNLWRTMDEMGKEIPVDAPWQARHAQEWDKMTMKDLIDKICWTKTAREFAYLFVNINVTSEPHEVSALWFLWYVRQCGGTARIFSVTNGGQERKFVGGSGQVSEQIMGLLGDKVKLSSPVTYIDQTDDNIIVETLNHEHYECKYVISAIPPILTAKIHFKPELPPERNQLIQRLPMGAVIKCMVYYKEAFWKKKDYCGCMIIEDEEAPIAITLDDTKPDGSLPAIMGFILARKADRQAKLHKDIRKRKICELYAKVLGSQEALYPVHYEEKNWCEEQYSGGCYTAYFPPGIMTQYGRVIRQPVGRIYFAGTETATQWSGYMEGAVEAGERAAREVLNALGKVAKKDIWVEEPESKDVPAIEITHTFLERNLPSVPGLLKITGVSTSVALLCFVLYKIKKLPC

Acetylcholinesterase [3] = target: T3, Acetylcholinesterase (Homo sapiens, UniProt P22303); assay: In vitro inhibitory concentration against purified Acetylcholinesterase of human erythrocytes; value ranges from 5.4-38.2
T3 sequence (P22303 whole entry): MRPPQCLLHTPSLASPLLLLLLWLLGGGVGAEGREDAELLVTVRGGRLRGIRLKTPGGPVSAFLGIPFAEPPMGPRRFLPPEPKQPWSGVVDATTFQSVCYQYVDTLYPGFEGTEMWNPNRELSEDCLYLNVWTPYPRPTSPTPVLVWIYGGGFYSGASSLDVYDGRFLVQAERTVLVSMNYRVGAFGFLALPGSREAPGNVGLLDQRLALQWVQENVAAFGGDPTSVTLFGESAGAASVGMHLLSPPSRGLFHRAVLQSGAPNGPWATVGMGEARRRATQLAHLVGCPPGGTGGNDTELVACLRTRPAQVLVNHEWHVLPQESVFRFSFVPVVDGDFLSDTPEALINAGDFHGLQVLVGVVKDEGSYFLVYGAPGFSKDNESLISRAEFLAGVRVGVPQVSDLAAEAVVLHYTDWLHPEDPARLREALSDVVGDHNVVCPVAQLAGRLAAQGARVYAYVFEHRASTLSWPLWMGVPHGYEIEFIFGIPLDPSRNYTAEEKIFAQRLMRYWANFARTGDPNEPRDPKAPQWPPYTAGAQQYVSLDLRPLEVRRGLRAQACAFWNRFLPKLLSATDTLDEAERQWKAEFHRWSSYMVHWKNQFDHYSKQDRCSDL

Butyrylcholinesterase [4] = target: T4, Butyrylcholinesterase (Equus caballus, UniProt Q9N1N9); assay: In vitro inhibitory concentration against Butyrylcholinesterase of horse serum; value ranges from 1.89-4.67
T4 sequence (Q9N1N9 whole entry): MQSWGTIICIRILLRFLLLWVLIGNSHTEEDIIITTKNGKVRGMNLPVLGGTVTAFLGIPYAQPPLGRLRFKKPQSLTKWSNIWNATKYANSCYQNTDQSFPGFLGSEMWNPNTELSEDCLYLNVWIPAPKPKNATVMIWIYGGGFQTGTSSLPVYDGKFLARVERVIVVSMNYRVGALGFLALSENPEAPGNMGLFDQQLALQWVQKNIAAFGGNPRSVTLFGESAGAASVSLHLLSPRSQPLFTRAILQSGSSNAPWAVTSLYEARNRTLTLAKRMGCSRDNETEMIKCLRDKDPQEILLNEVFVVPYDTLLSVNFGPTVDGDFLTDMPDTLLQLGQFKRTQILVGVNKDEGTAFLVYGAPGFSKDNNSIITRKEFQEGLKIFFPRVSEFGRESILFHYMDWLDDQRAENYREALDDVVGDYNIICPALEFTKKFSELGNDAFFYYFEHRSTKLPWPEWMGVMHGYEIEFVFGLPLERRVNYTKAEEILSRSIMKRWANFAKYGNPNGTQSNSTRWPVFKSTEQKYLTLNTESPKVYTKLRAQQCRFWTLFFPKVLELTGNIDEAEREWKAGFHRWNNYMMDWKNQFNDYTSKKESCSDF
Outline: (§1)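 Ellman assay followed, with 200 µM butyrylthiocholine as substrate. Runs were in triplicate with four-point dose-response curves. IC50 and fiducial limits came from log concentration versus % inhibition.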

[5] = target: T2, Amine oxidase [flavin-containing] A; assay: In vitro inhibitory concentration against Monoamine oxidase A of rat brain homogenates; value ranges from 13-17; format: tissue-based
[6] = target: T1, Amine oxidase [flavin-containing] B; assay: In vitro inhibitory concentration against Monoamine oxidase B of rat brain homogenates; value ranges from 0.2-0.8; format: tissue-based
Acetylcholinesterase [7] = target: T3, Acetylcholinesterase; assay: In vitro inhibitory concentration against purified Acetylcholinesterase of human erythrocytes; value ranges from 2.2-10.1
Butyrylcholinesterase [8] = target: T4, Butyrylcholinesterase; assay: In vitro inhibitory concentration against Butyrylcholinesterase of horse serum; value ranges from 0.71-0.86
Outline: as §1

[9] = target: T1, Amine oxidase [flavin-containing] B; assay: In vitro inhibitory concentration against Monoamine oxidase B of rat brain homogenates; format: tissue-based
[10] = target: T2, Amine oxidase [flavin-containing] A; assay: In vitro inhibitory concentration against Monoamine oxidase A of rat brain homogenates; value ranges from 1.8-2.4; format: tissue-based
[11] = target: T2, Amine oxidase [flavin-containing] A; assay: In vitro inhibitory concentration against Monoamine oxidase A of rat brain homogenates; value ranges from 0.005-0.012; format: tissue-based
Acetylcholinesterase [12] = target: T3, Acetylcholinesterase; assay: In vitro inhibitory concentration against purified Acetylcholinesterase of human erythrocytes; value ranges from 0.18-0.44
[13] = target: T2, Amine oxidase [flavin-containing] A; assay: In vitro inhibitory concentration against Monoamine oxidase A of rat brain homogenates; value ranges from 60-150; format: tissue-based
Acetylcholinesterase [14] = target: T3, Acetylcholinesterase; assay: In vitro inhibitory concentration against purified Acetylcholinesterase of human erythrocytes; value ranges from 2.2-6.9
[15] = target: T1, Amine oxidase [flavin-containing] B; assay: In vitro inhibitory concentration against Monoamine oxidase B of rat brain homogenates; value ranges from 0.18-0.30; format: tissue-based
Outline: (§2)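 Rat brain homogenate (in 0.3 M sucrose) as enzyme source; compounds diluted 10⁻²M to 10⁻⁹M in 0.05 M phosphate buffer with 0.15 μM clorgyline; preincubated 60 min at 37 °C, then 10 μM ¹⁴C-phenylethylamine added for 20 min more; stopped with citric acid; metabolites extracted into toluene/ethyl acetate, scintillation counted; activity as % of control, tranylcypromine blank.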

[16] = target: T2, Amine oxidase [flavin-containing] A; assay: In vitro inhibitory concentration against Monoamine oxidase A of rat brain homogenates; value ranges from 14-24; format: tissue-based
[17] = target: T2, Amine oxidase [flavin-containing] A; assay: In vitro inhibitory concentration against Monoamine oxidase A of rat brain homogenates; value ranges from 0.014-0.016; format: tissue-based
[18] = target: T1, Amine oxidase [flavin-containing] B; assay: In vitro inhibitory concentration against Monoamine oxidase B of rat brain homogenates; value ranges from […]; format: tissue-based
Outline: as §2

[19] = target: T1, Amine oxidase [flavin-containing] B; assay: In vitro inhibitory concentration against Monoamine oxidase B of rat brain homogenates; value ranges from 0.7-1.3; format: tissue-based
[20] = target: T2, Amine oxidase [flavin-containing] A; assay: In vitro inhibitory concentration against Monoamine oxidase A of rat brain homogenates; value ranges from 0.5-1.6; format: tissue-based
[21] = target: T2, Amine oxidase [flavin-containing] A; assay: In vitro inhibitory concentration against Monoamine oxidase A of rat brain homogenates; value ranges from 110-520; format: tissue-based
Acetylcholinesterase [22] = target: T3, Acetylcholinesterase; assay: In vitro inhibitory concentration against purified Acetylcholinesterase of human erythrocytes; value ranges from 0.12-0.32
Acetylcholinesterase [23] = target: T3, Acetylcholinesterase; assay: In vitro inhibitory concentration against purified Acetylcholinesterase of human erythrocytes; value ranges from 3.87-11.9
Butyrylcholinesterase [24] = target: T4, Butyrylcholinesterase; assay: In vitro inhibitory concentration against Butyrylcholinesterase of horse serum; value ranges from […]
Outline: as §1

[25] = target: T2, Amine oxidase [flavin-containing] A; assay: In vitro inhibitory concentration against Monoamine oxidase A of rat brain homogenates; format: tissue-based
Butyrylcholinesterase [26] = target: T4, Butyrylcholinesterase; assay: In vitro inhibitory concentration against Butyrylcholinesterase of horse serum; value ranges from 1.63-2.45
Outline: as §1

[27] = target: T2, Amine oxidase [flavin-containing] A; assay: In vitro inhibitory concentration against Monoamine oxidase A of rat brain homogenates; value ranges from 4.3-7.3; format: tissue-based
Acetylcholinesterase [28] = target: T3, Acetylcholinesterase; assay: In vitro inhibitory concentration against purified Acetylcholinesterase of human erythrocytes; value ranges from […]-[…]
Acetylcholinesterase [29] = target: T3, Acetylcholinesterase; assay: In vitro inhibitory concentration against purified Acetylcholinesterase of human erythrocytes; value ranges from 5.24-30.8
Butyrylcholinesterase [30] = target: T4, Butyrylcholinesterase; assay: In vitro inhibitory concentration against Butyrylcholinesterase of horse serum; value ranges from 6.8-31.2
Outline: as §1

Acetylcholinesterase [31] = target: T3, Acetylcholinesterase; assay: In vitro inhibitory concentration against purified Acetylcholinesterase of human erythrocytes; value ranges from 13.6-128
Butyrylcholinesterase [32] = target: T4, Butyrylcholinesterase; assay: In vitro inhibitory concentration against Butyrylcholinesterase of horse serum; value ranges from 1.6-3.6
[33] = target: T2, Amine oxidase [flavin-containing] A; assay: biochemical

C#CCN(C)CCc1cccc(O)c1
IC50 [1]: 6.4 µM
IC50 [2]: 1.3 µM

C#CCNC(C)Cc1cccc(OC(=O)N(C)CCCC)c1 (stereo not drawn)
IC50 (Acetylcholinesterase [3]): 12.2 µM
IC50 (Butyrylcholinesterase [4]): 2.75 µM
IC50 [5]: 15 µM
IC50 [6]: 0.4 µM

C#CCNC1CCc2ccc(OC(=O)N(C)C)cc2C1 (stereo not drawn)
IC50 (Acetylcholinesterase [7]): 4.1 µM
IC50 (Butyrylcholinesterase [8]): 0.77 µM
IC50 [9]: 1000 µM
IC50 [10]: 2 µM

C#CCN(C)C1CCc2c(O)cccc21 (stereo not drawn)
IC50 [11]: 0.008 µM

CN(C)C(=O)Oc1cccc(CCN)c1
IC50 (Acetylcholinesterase [12]): 0.23 µM
IC50 [9]: > 1000 µM
IC50 [13]: 95 µM

C#CCNC(C)Cc1cccc(OC(=O)N(C)C2CCCCC2)c1 (stereo not drawn)
IC50 (Acetylcholinesterase [14]): 3.6 µM
IC50 [15]: 0.23 µM
IC50 [16]: 18 µM

C#CCN(C)C1CCc2ccc(O)cc21 (stereo not drawn)
IC50 [17]: 0.015 µM
IC50 [18]: 0.03 µM

C#CCNC1CCc2c(O)cccc21 (stereo not drawn)
IC50 [19]: 0.9 µM
IC50 [20]: 0.9 µM

CCCN(C)C(=O)Oc1cccc(CCN)c1
IC50 [9]: > 1000 µM
IC50 [21]: 240 µM

CN(C)CCc1cccc(OC(=O)N(C)C)c1
IC50 (Acetylcholinesterase [22]): 0.16 µM
IC50 [9]: > 1000 µM

CCN(C)C(=O)Oc1ccc2c(c1)C(N)CCC2 (stereo not drawn)
IC50 (Acetylcholinesterase [23]): 6.22 µM
IC50 (Butyrylcholinesterase [24]): 5.41 µM
IC50 [25]: 1000 µM

CCN(C)C(=O)Oc1ccc2c(c1)[C@H](N)CC2
IC50 (Butyrylcholinesterase [26]): 1.96 µM
IC50 [9]: > 1000 µM
IC50 [27]: 5.6 µM
IC50 (Acetylcholinesterase [28]): 6.14 µM

C#CCN[C@@H]1CCc2ccc(OC(=O)N(C)CCC)cc21
IC50 (Acetylcholinesterase [29]): 10.8 µM
IC50 (Butyrylcholinesterase [30]): 14.9 µM

C#CCN[C@H]1CCc2ccc(OC(=O)N(C)CC)cc21
IC50 (Acetylcholinesterase [31]): 34.9 µM
IC50 (Butyrylcholinesterase [32]): 2.2 µM
IC50 [9]: > 1000 µM
IC50 [33]: 550 µM
